Experimental findings from PubChem BioAssay are described below.

Each structure is given as a SMILES string. The source made the active and inactive calls.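 The calls were made as follows, unless noted: active = GFP response above 150% of the DMSO level; inconclusive = fewer than 70 events counted for a yeast strain; inactive = the rest.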

Experiment [1] is described as follows: RPL19A-GFP modulators, yeast TOR pathway, confirmation, cell-based, S. cerevisiae, flow cytometry, cherry picks, mother/daughter gates (AID 2270;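 active = GFP response below 50% of the DMSO control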). Particulars: S. cerevisiae RPL19A-GFP strain, 3 h, at 10 µM, stronger effect = lower value, 100 = same GFP as DMSO wells.
Experiment [2] is described as follows: LAP4-GFP expression modulators in yeast, confirmation, cell-based, cherry picks, flow cytometry, mother/daughter gates (AID 2271;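 active = GFP response above 150% of the DMSO control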;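 also: ratio of sample to DMSO plate mean so 100% equals DMSO level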). Particulars: S. cerevisiae LAP4-GFP strain, 3 h, at 10 µM, stronger effect = higher value, 100 means same as DMSO control. The method in brief:
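Material: Alexa Fluor 633-labelled Saccharomyces cerevisiae GFP-fusion strain, single-plex | Amount: Yeast cells seeded at OD600 of 0.2 | Buffer or medium: SC growth medium | Schedule: 3 h exposure, 30 °C | Measured by: HT flow cytometry, GFP fluorescence channel | Evaluation: % GFP response vs DMSO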

Experiment [3] in a line: modulators of MEP2-GFP levels in yeast, confirmation, S. cerevisiae, flow cytometry GFP, cherry picks (AID 2272;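 active = GFP response above 150% of the DMSO control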;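 also: ratio of well signal to plate DMSO mean so 100% equals DMSO level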). Particulars: S. cerevisiae MEP2-GFP strain, 3 h, at 10 µM, stronger effect = higher value. In general terms: A flow cytometer gives signals particle by particle.
Experiment [4] in a line: AGP1-GFP expression modulators, hit retest, confirmation, cell-based, flow cytometry, S. cerevisiae, cherry picks (AID 2273).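 Also: median GFP channel fluorescence over the whole cell population gate.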 Particulars: S. cerevisiae AGP1-GFP strain, 3 h, at 10 µM.
The nature of experiment [5]: modulators of CIT2-GFP expression in yeast, confirmation, S. cerevisiae, GFP fusion, cherry picks, mother/daughter gates (AID 2274). Particulars: S. cerevisiae CIT2-GFP strain, flow cytometry, 3 h, at 10 µM, stronger effect = higher value.
Where [6] appears, read: measured here: daughter cell gate.
Setting [7] is: measured here: mother cell gate.
[8] abbreviates: measured here: daughter cell gate response.
The mark [9] stands for this setting: measured here: mother cell gate response.

For `Cc1c(NC2=C(Cl)C(=O)N(c3ccccc3Cl)C2=O)c(=O)n(-c2ccccc2)n1C`, the GFP response vs DMSO in experiment [1] was 94.7% (inactive); in experiment [1] (setting [6]) it was 96.6%; in experiment [1] (setting [7]), 95.6%; in experiment [3], 96.6% (inactive). Moreover, the GFP response relative to DMSO in experiment [2] was 93.7% (inactive); in experiment [2] (setting [8]), 96.6%; in experiment [2] (setting [9]), 94.1%. The GFP response, % of DMSO in experiment [4] is 102% (inactive); in experiment [5], 110% (inactive); in experiment [5] (setting [6]), 108%; in experiment [5] (setting [7]), 110%.

For `Cc1ccccc1NC(=O)c1ccccc1`, the GFP response vs DMSO is 96.6% (inactive) in experiment [1], 98.1% in experiment [1] (setting [6]), 96.9% in experiment [1] (setting [7]) and 107% (inactive) in experiment [3]. The GFP response relative to DMSO in experiment [2] is 95.4% (inactive); in experiment [2] (setting [8]), 97.6%; in experiment [2] (setting [9]) it was 94%. Moreover, the GFP response, % of DMSO in experiment [4] was 96.4% (inactive); in experiment [5], 98.3% (inactive); in experiment [5] (setting [6]), 99.1%; in experiment [5] (setting [7]), 97.3%.

As to `CCOC(=O)c1ccc(NC(=O)c2nc(S(=O)(=O)Cc3ccccc3)ncc2Cl)cc1`, the GFP response vs DMSO in experiment [1] was 99.5% (inactive); in experiment [1] (setting [6]), 99%; in experiment [1] (setting [7]) it was 98.9%; in experiment [3], 102% (inactive). Moreover, the GFP response relative to DMSO was 93.8% (inactive) in experiment [2], 95.6% in experiment [2] (setting [8]) and 95.2% in experiment [2] (setting [9]). For the same molecule, the GFP response, % of DMSO in experiment [4] was 101% (inactive); in experiment [5] it was 97.8% (inactive); in experiment [5] (setting [6]) it was 94.8%; in experiment [5] (setting [7]), 97.7%.

Turning to `O=C(NCC(=O)N1CCCC1)c1cccs1`, the GFP response vs DMSO in experiment [1] was 99.8% (inactive); in experiment [1] (setting [6]) it was 99.6%; in experiment [1] (setting [7]), 100%; in experiment [3] it was 100% (inactive). Besides, the GFP response relative to DMSO in experiment [2] is 99.2% (inactive); in experiment [2] (setting [8]), 97.6%; in experiment [2] (setting [9]) it was 98.3%. Also, the GFP response, % of DMSO is 97.2% (inactive) in experiment [4], 104% (inactive) in experiment [5], 105% in experiment [5] (setting [6]) and 104% in experiment [5] (setting [7]).

Take `COc1cc(-c2noc(-c3cccc(Cl)c3)n2)cc(OC)c1OC`: the GFP response vs DMSO in experiment [1] was 96.2% (inactive); in experiment [1] (setting [6]), 97%; in experiment [1] (setting [7]), 95.8%; in experiment [3], 103% (inactive). Also, the GFP response relative to DMSO in experiment [2] was 90.6% (inactive); in experiment [2] (setting [8]), 88.2%; in experiment [2] (setting [9]), 91.3%. Moreover, the GFP response, % of DMSO was 99.5% (inactive) in experiment [4], 101% (inactive) in experiment [5], 101% in experiment [5] (setting [6]) and 103% in experiment [5] (setting [7]).

In the case of `Cc1ccc(/C=C/C(=O)c2ccccc2)cc1`, the GFP response vs DMSO in experiment [1] is 97.4% (inactive); in experiment [1] (setting [6]), 96.7%; in experiment [1] (setting [7]), 98.3%; in experiment [3] it was 99.5% (inactive). Besides, the GFP response relative to DMSO in experiment [2] was 100% (inactive); in experiment [2] (setting [8]) it was 102%; in experiment [2] (setting [9]), 99.5%. Also, the GFP response, % of DMSO in experiment [4] was 102% (inactive); in experiment [5] it was 102% (inactive); in experiment [5] (setting [6]) it was 100%; in experiment [5] (setting [7]), 99.1%.

As to `Cc1cc(C)c(C(=O)COC(=O)c2ccc([N+](=O)[O-])o2)cc1C`, the GFP response vs DMSO in experiment [1] was 100% (inactive); in experiment [1] (setting [6]), 102%; in experiment [1] (setting [7]), 98.2%; in experiment [3], 101% (inactive). Moreover, the results for the GFP response relative to DMSO in experiment [2], in experiment [2] (setting [8]) and in experiment [2] (setting [9]) were 102% (inactive), 102% and 104%, respectively. Moreover, the GFP response, % of DMSO in experiment [4] was 105% (inactive); in experiment [5], 100% (inactive); in experiment [5] (setting [6]), 101%; in experiment [5] (setting [7]), 97.1%.

Turning to `CCOC(=O)/C(=C\c1cn(C)c2ccccc12)[N+](=O)[O-]`, the GFP response vs DMSO in experiment [1] was 98.2% (inactive); in experiment [1] (setting [6]) it was 93.4%; in experiment [1] (setting [7]), 93.6%; in experiment [3], 111% (inactive). The values for the GFP response relative to DMSO in experiment [2], in experiment [2] (setting [8]) and in experiment [2] (setting [9]) were 204% (active), 163% and 202%, respectively. Further, the GFP response, % of DMSO in experiment [4] is 84.2% (inactive); in experiment [5], 86.9% (inactive); in experiment [5] (setting [6]), 88.1%; in experiment [5] (setting [7]) it was 76%.

With `CCOC(=O)C1CCCN(c2c(C(=O)c3ccccc3)cnc3ccccc23)C1` (stereo unspecified), the GFP response vs DMSO was 99.3% (inactive) in experiment [1], 98.8% in experiment [1] (setting [6]), 102% in experiment [1] (setting [7]) and 97.5% (inactive) in experiment [3]. The GFP response relative to DMSO in experiment [2] is 91.9% (inactive); in experiment [2] (setting [8]) it was 90.7%; in experiment [2] (setting [9]) it was 89.7%. The GFP response, % of DMSO in experiment [4] is 101% (inactive); in experiment [5] it was 104% (inactive); in experiment [5] (setting [6]), 104%; in experiment [5] (setting [7]) it was 101%.

In the case of `CCNC(=O)/C(C#N)=C/c1c(N2CCN(Cc3ccc4c(c3)OCO4)CC2)nc2c(C)cccn2c1=O`, the GFP response vs DMSO in experiment [1] was 101% (inactive); in experiment [1] (setting [6]), 99.2%; in experiment [1] (setting [7]), 103%; in experiment [3], 102% (inactive). Moreover, the GFP response relative to DMSO is 99.8% (inactive) in experiment [2], 97.2% in experiment [2] (setting [8]) and 101% in experiment [2] (setting [9]). Further, the GFP response, % of DMSO in experiment [4] is 100% (inactive); in experiment [5], 104% (inactive); in experiment [5] (setting [6]), 101%; in experiment [5] (setting [7]) it was 104%.

With `O=C(Oc1oc(-c2ccco2)nc1C=Nc1ccc(Cl)cc1)c1ccco1`, the GFP response vs DMSO in experiment [1] was 104% (inactive); in experiment [1] (setting [6]) it was 104%; in experiment [1] (setting [7]) it was 103%; in experiment [3], 112% (inactive). The GFP response relative to DMSO in experiment [2] is 176% (active); in experiment [2] (setting [8]) it was 154%; in experiment [2] (setting [9]) it was 188%. Besides, the GFP response, % of DMSO in experiment [4] was 99.8% (inactive); in experiment [5] it was 89.7% (inactive); in experiment [5] (setting [6]), 95.2%; in experiment [5] (setting [7]) it was 83.8%.

In the case of `COc1ccc(C2=CC(=O)N(Nc3ccccc3)C2=O)cc1`, the GFP response vs DMSO in experiment [1] is 102% (inactive); in experiment [1] (setting [6]), 101%; in experiment [1] (setting [7]) it was 95.8%; in experiment [3], 107% (inactive). Also, the results for the GFP response relative to DMSO in experiment [2], in experiment [2] (setting [8]) and in experiment [2] (setting [9]) were 178% (active), 170% and 172%, respectively. The GFP response, % of DMSO was 105% (inactive) in experiment [4], 99.1% (inactive) in experiment [5], 108% in experiment [5] (setting [6]) and 90.2% in experiment [5] (setting [7]).

As to `CNc1cc(CSC)nc(SCc2ccc(Cl)cc2Cl)n1`, the GFP response vs DMSO is 93.5% (inactive) in experiment [1], 88.6% in experiment [1] (setting [6]), 96.1% in experiment [1] (setting [7]) and 102% (inactive) in experiment [3]. The GFP response relative to DMSO in experiment [2] was 125% (inactive); in experiment [2] (setting [8]) it was 118%; in experiment [2] (setting [9]) it was 131%. For the same molecule, the GFP response, % of DMSO in experiment [4] is 90.4% (inactive); in experiment [5] it was 88.3% (inactive); in experiment [5] (setting [6]) it was 86.2%; in experiment [5] (setting [7]), 89%.

Regarding `O=[N+]([O-])c1ccccc1OCCOc1ccccc1[N+](=O)[O-]`, the GFP response vs DMSO in experiment [1] is 103% (inactive); in experiment [1] (setting [6]), 101%; in experiment [1] (setting [7]), 100%; in experiment [3] it was 102% (inactive). For the same molecule, the figures for the GFP response relative to DMSO in experiment [2], in experiment [2] (setting [8]) and in experiment [2] (setting [9]) were 106% (inactive), 101% and 101%, respectively. Further, the GFP response, % of DMSO in experiment [4] is 106% (inactive); in experiment [5], 105% (inactive); in experiment [5] (setting [6]) it was 103%; in experiment [5] (setting [7]), 98.5%.

As for `O=C(c1ccc(OCC2CCCO2)cc1)N1CCN(c2ccccc2)CC1` (stereo unspecified), the GFP response vs DMSO in experiment [1] was 98.7% (inactive); in experiment [1] (setting [6]) it was 98.4%; in experiment [1] (setting [7]) it was 98.4%; in experiment [3], 103% (inactive). Further, the GFP response relative to DMSO in experiment [2] is 104% (inactive); in experiment [2] (setting [8]) it was 102%; in experiment [2] (setting [9]), 105%. In addition, the GFP response, % of DMSO in experiment [4] was 102% (inactive); in experiment [5], 100% (inactive); in experiment [5] (setting [6]) it was 101%; in experiment [5] (setting [7]), 100%.

Turning to `CC[n+]1c(/C=C/c2ccc(N(C)C)cc2)ccc2ccccc21`, the GFP response vs DMSO in experiment [1] is 99.4% (inactive); in experiment [1] (setting [6]), 96.6%; in experiment [1] (setting [7]), 96.5%; in experiment [3], 118% (inactive). Besides, the GFP response relative to DMSO in experiment [2] was 105% (inactive); in experiment [2] (setting [8]), 104%; in experiment [2] (setting [9]), 106%. For the same molecule, the GFP response, % of DMSO was 101% (inactive) in experiment [4], 97.3% (inactive) in experiment [5], 97.4% in experiment [5] (setting [6]) and 96.8% in experiment [5] (setting [7]).
